Converted amounts (≈) assume the structure as drawn.
Tests used:
Type in all cases: functional
Candida dubliniensis [1] = test: Antifungal activity against Candida dubliniensis J931021 after 24 hrs by CLSI M27-A test
Method in brief: (§1)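 Broth microdilution with echinocandins as aqueous doubling dilutions. Yeasts were grown overnight at 30°C in NGY and seeded at 10^3 yeasts/ml initial concentration in MOPS-buffered RPMI 1640, then incubated at 35°C for 24 h. The MIC was read visually as the lowest concentration giving a marked decrease in visible growth; paradoxical or trailing growth was noted.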

Candida dubliniensis [2] = test: Antifungal activity against Candida dubliniensis 75/043 after 24 hrs by EUCAST test
Method in brief: (§2)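 EUCAST broth microdilution with aqueous doubling dilutions of drug. Inoculum grown overnight at 30°C in NGY, then added to MOPS-buffered RPMI 1640 with 2% glucose at an initial 10^5 yeasts/ml. Incubated 35°C for 24 h. MICs taken from triplicate spectrophotometric dose-response data as 50% and 80% growth-reduction endpoints.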

Candida albicans [3] = test: Antifungal activity against Candida albicans T25 after 24 hrs by CLSI M27-A test
Method in brief: (§3)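 CLSI M27-A broth microdilution with aqueous doubling dilutions of drug. Inoculum grown overnight at 30°C in NGY medium, then added to MOPS-buffered RPMI 1640 at an initial 10^3 yeasts/ml. Incubated 35°C for 24 h. MIC read visually as the lowest concentration giving a marked decrease in visible growth; paradoxical or trailing growth noted.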

Candida dubliniensis [4] = test: Antifungal activity against Candida dubliniensis Leic952 after 24 hrs by CLSI M27-A test; method in brief: as §1
Candida albicans [5] = test: Antifungal activity against Candida albicans HK04M102095 after 24 hrs by EUCAST test; method in brief: as §2
Candida dubliniensis [6] = test: Antifungal activity against Candida dubliniensis J930936 after 24 hrs by EUCAST test
Method in brief: (§4)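 Yeasts were grown overnight at 30°C in NGY, then inoculated at 10^5 yeasts/ml initial concentration into MOPS-buffered RPMI 1640 with 2% glucose containing aqueous doubling dilutions of drug. Plates were held at 35°C for 24 h. MICs came from triplicate spectrophotometric dose-response data at 50% and 80% growth-reduction endpoints. Trailing meant a >100-fold gap between these endpoints; paradoxical meant regrowth ≥5% above the curve minimum.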

Candida albicans [7] = test: Antifungal activity against Candida albicans CAI4RI after 24 hrs by CLSI M27-A test; method in brief: as §3
Candida albicans [8] = test: Antifungal activity against Candida albicans JIMS146204 after 24 hrs by EUCAST test; method in brief: as §2
Candida dubliniensis [9] = test: Antifungal activity against Candida dubliniensis 90/033 after 24 hrs by EUCAST test; method in brief: as §2
Candida dubliniensis [10] = test: Antifungal activity against Candida dubliniensis ANSA 23a after 24 hrs by EUCAST test; method in brief: as §4
Candida dubliniensis [11] = test: Antifungal activity against Candida dubliniensis B71507 after 24 hrs by CLSI M27-A test; method in brief: as §1
Candida albicans [12] = test: Antifungal activity against Candida albicans NR2 after 24 hrs by CLSI M27-A test; method in brief: as §3
Candida albicans [13] = test: Antifungal activity against Candida albicans NR3 after 24 hrs by EUCAST test; method in brief: as §2
Candida dubliniensis [14] = test: Antifungal activity against Candida dubliniensis SCS17154969-1 after 24 hrs by CLSI M27-A test; method in brief: as §1
Candida dubliniensis [15] = test: Antifungal activity against Candida dubliniensis FS after 24 hrs by CLSI M27-A test; method in brief: as §1
Candida albicans [16] = test: Antifungal activity against Candida albicans NR3 after 24 hrs by CLSI M27-A test; method in brief: as §3
Candida albicans [17] = test: Antifungal activity against Candida albicans JIMS146204 after 24 hrs by CLSI M27-A test; method in brief: as §3
Pichia kudriavzevii = test: Antifungal activity against Candida krusei ATCC 6258 after 24 hrs by EUCAST test; conditions: ATCC 6258, 24 h; method in brief: as §4
Candida albicans [18] = test: Antifungal activity against Candida albicans Y109 after 24 hrs by EUCAST test; method in brief: as §2
Candida albicans [19] = test: Antifungal activity against Candida albicans T32 after 24 hrs by CLSI M27-A test; method in brief: as §3
Candida albicans [20] = test: Antifungal activity against Candida albicans HK04M102095 after 24 hrs by CLSI M27-A test; method in brief: as §3
Candida albicans [21] = test: Antifungal activity against Candida albicans NCPF6525 after 24 hrs by CLSI M27-A test; method in brief: as §3
Candida albicans [22] = test: Antifungal activity against Candida albicans SCS67023C after 24 hrs by CLSI M27-A test; method in brief: as §3
Candida dubliniensis [23] = test: Antifungal activity against Candida dubliniensis ST after 24 hrs by CLSI M27-A test; method in brief: as §1
Candida dubliniensis [24] = test: Antifungal activity against Candida dubliniensis SCSBB417709 after 24 hrs by EUCAST test; method in brief: as §4
Candida dubliniensis [25] = test: Antifungal activity against Candida dubliniensis KR after 24 hrs by CLSI M27-A test; method in brief: as §1
Candida dubliniensis [26] = test: Antifungal activity against Candida dubliniensis Leic952 after 24 hrs by EUCAST test; method in brief: as §4
Candida albicans [27] = test: Antifungal activity against Candida albicans SCS68858 after 24 hrs by CLSI M27-A test; method in brief: as §3
Candida dubliniensis [28] = test: Antifungal activity against Candida dubliniensis AMCC after 24 hrs by EUCAST test; method in brief: as §2
Candida dubliniensis [29] = test: Antifungal activity against Candida dubliniensis SCS17154969-2 after 24 hrs by EUCAST test; method in brief: as §4
Candida parapsilosis [30] = test: Antifungal activity against Candida parapsilosis ATCC 22019 after 24 hrs by CLSI M27-A test; conditions: Lodderomyces parapsilosis, ATCC 22019, 24 h; method in brief: as §1
Candida dubliniensis [31] = test: Antifungal activity against Candida dubliniensis IK after 24 hrs by CLSI M27-A test; method in brief: as §1
Candida albicans [32] = test: Antifungal activity against Candida albicans T28 after 24 hrs by CLSI M27-A test; method in brief: as §3
Candida dubliniensis [33] = test: Antifungal activity against Candida dubliniensis B71507 after 24 hrs by EUCAST test; method in brief: as §4
Candida albicans [34] = test: Antifungal activity against Candida albicans JIMS132203 after 24 hrs by EUCAST test; method in brief: as §2
Candida dubliniensis [35] = test: Antifungal activity against Candida dubliniensis SCS65875C after 24 hrs by EUCAST test; method in brief: as §4
Candida parapsilosis [36] = test: Antifungal activity against Candida parapsilosis ATCC 22019 after 24 hrs by EUCAST test; conditions: Lodderomyces parapsilosis, ATCC 22019, 24 h; method in brief: as §4
Candida albicans [37] = test: Antifungal activity against Candida albicans SCS140136P after 24 hrs by CLSI M27-A test; method in brief: as §3
Candida albicans [38] = test: Antifungal activity against Candida albicans NR4 after 24 hrs by EUCAST test; method in brief: as §2
Candida dubliniensis [39] = test: Antifungal activity against Candida dubliniensis ST after 24 hrs by EUCAST test; method in brief: as §4
Candida albicans [40] = test: Antifungal activity against Candida albicans SCS68858 after 24 hrs by EUCAST test; method in brief: as §2
Candida dubliniensis [41] = test: Antifungal activity against Candida dubliniensis KR after 24 hrs by EUCAST test; method in brief: as §4
Candida albicans [42] = test: Antifungal activity against Candida albicans AM2003/0083 after 24 hrs by CLSI M27-A test; method in brief: as §3
Candida dubliniensis [43] = test: Antifungal activity against Candida dubliniensis SCS17154969-1 after 24 hrs by EUCAST test; method in brief: as §4
Candida albicans [44] = test: Antifungal activity against Candida albicans JIMS132203 after 24 hrs by CLSI M27-A test; method in brief: as §3

SMILES: CC[C@H](C)C[C@H](C)CCCCCCCCC(=O)N[C@H]1C[C@@H](O)[C@@H](NCCN)NC(=O)[C@@H]2[C@@H](O)CCN2C(=O)[C@H]([C@H](O)CCN)NC(=O)[C@H]([C@H](O)[C@@H](O)c2ccc(O)cc2)NC(=O)[C@@H]2C[C@@H](O)CN2C(=O)[C@H]([C@@H](C)O)NC1=O [CASPOFUNGIN]
- MIC50 (Candida dubliniensis [1]): 0.5 µg/mL (≈ 0.457 µM)
- MIC50 (Candida dubliniensis [2]): 0.25 µg/mL (≈ 0.229 µM)
- MIC50 (Candida albicans [3]): 8 µg/mL (≈ 7.32 µM)
- MIC50 (Candida dubliniensis [4]): 0.5 µg/mL (≈ 0.457 µM)
- MIC50 (Candida albicans [5]): 0.25 µg/mL (≈ 0.229 µM)
- MIC50 (Candida dubliniensis [6]): 0.25 µg/mL (≈ 0.229 µM)
- MIC50 (Candida albicans [7]): 4 µg/mL (≈ 3.66 µM)
- MIC50 (Candida albicans [8]): 0.25 µg/mL (≈ 0.229 µM)
- MIC50 (Candida dubliniensis [9]): 16 µg/mL (≈ 14.6 µM)
- MIC50 (Candida dubliniensis [10]): 0.25 µg/mL (≈ 0.229 µM)
- MIC50 (Candida dubliniensis [11]): 0.5 µg/mL (≈ 0.457 µM)
- MIC50 (Candida albicans [12]): 4 µg/mL (≈ 3.66 µM)
- MIC50 (Candida albicans [13]): 4 µg/mL (≈ 3.66 µM)
- MIC50 (Candida dubliniensis [14]): 0.5 µg/mL (≈ 0.457 µM)
- MIC50 (Candida dubliniensis [15]): 0.5 µg/mL (≈ 0.457 µM)
- MIC50 (Candida albicans [16]): 8 µg/mL (≈ 7.32 µM)
- MIC50 (Candida albicans [17]): 0.5 µg/mL (≈ 0.457 µM)
- MIC50 (Pichia kudriavzevii): 2 µg/mL (≈ 1.83 µM)
- MIC50 (Candida albicans [18]): 2 µg/mL (≈ 1.83 µM)
- MIC50 (Candida albicans [19]): 0.25 µg/mL (≈ 0.229 µM)
- MIC50 (Candida albicans [20]): 0.5 µg/mL (≈ 0.457 µM)
- MIC50 (Candida albicans [21]): 0.13 µg/mL (≈ 0.119 µM)
- MIC50 (Candida albicans [22]): 0.5 µg/mL (≈ 0.457 µM)
- MIC50 (Candida dubliniensis [23]): 0.5 µg/mL (≈ 0.457 µM)
- MIC50 (Candida dubliniensis [24]): 0.25 µg/mL (≈ 0.229 µM)
- MIC50 (Candida dubliniensis [25]): 0.5 µg/mL (≈ 0.457 µM)
- MIC50 (Candida dubliniensis [26]): 0.25 µg/mL (≈ 0.229 µM)
- MIC50 (Candida albicans [27]): 0.5 µg/mL (≈ 0.457 µM)
- MIC50 (Candida dubliniensis [28]): 0.25 µg/mL (≈ 0.229 µM)
- MIC50 (Candida dubliniensis [29]): 0.5 µg/mL (≈ 0.457 µM)
- MIC50 (Candida parapsilosis [30]): 1 µg/mL (≈ 0.915 µM)
- MIC50 (Candida dubliniensis [31]): 0.5 µg/mL (≈ 0.457 µM)
- MIC50 (Candida albicans [32]): 0.25 µg/mL (≈ 0.229 µM)
- MIC50 (Candida dubliniensis [33]): 8 µg/mL (≈ 7.32 µM)
- MIC50 (Candida albicans [34]): 0.25 µg/mL (≈ 0.229 µM)
- MIC50 (Candida dubliniensis [35]): 8 µg/mL (≈ 7.32 µM)
- MIC50 (Candida parapsilosis [36]): 1 µg/mL (≈ 0.915 µM)
- MIC50 (Candida albicans [37]): 0.5 µg/mL (≈ 0.457 µM)
- MIC50 (Candida albicans [38]): 2 µg/mL (≈ 1.83 µM)
- MIC50 (Candida dubliniensis [39]): 0.5 µg/mL (≈ 0.457 µM)
- MIC50 (Candida albicans [40]): 0.25 µg/mL (≈ 0.229 µM)
- MIC50 (Candida dubliniensis [41]): 0.25 µg/mL (≈ 0.229 µM)
- MIC50 (Candida albicans [42]): 0.5 µg/mL (≈ 0.457 µM)
- MIC50 (Candida dubliniensis [43]): 0.5 µg/mL (≈ 0.457 µM)
- MIC50 (Candida albicans [44]): 0.5 µg/mL (≈ 0.457 µM)
